Measurements: ChEMBL document CHEMBL3044648, “Quantitative structure-activity relationships of monoterpenoid binding activities to the housefly GABA receptor” (2012)

Assays:
[1] = target: T1, GABA receptor subunit (Musca domestica) (UniProt Q75NA5); assay: Displacement of [3H]TBOB binding to GABA receptor in Musca domestica (house fly) heads homogenates assessed as [3H]TBOB binding at 500 uM incubated for 90 min by scintillation counting method
T1 sequence (whole entry): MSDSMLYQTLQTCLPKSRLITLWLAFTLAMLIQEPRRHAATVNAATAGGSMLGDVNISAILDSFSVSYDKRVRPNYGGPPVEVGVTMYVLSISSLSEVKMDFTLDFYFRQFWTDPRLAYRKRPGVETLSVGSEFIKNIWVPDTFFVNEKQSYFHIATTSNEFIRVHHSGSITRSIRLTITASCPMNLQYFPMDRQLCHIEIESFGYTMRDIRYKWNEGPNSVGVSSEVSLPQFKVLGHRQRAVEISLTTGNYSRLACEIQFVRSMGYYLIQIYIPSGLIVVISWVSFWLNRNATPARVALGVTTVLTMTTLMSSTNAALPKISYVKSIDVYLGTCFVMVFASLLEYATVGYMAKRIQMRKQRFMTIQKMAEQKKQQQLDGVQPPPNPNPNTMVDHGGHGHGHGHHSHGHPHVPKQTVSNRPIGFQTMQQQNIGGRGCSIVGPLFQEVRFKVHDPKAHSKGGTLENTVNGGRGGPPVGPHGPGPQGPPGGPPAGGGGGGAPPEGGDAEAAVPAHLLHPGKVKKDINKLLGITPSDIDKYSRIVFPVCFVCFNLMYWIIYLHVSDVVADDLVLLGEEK
In short: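 House fly head membranes (homogenized in 10 mM Tris-HCl pH 7.5 with 0.25 M sucrose, pelleted at 25,000xg, resuspended in 10 mM phosphate pH 7.5 with 300 mM NaCl); 20 µg protein incubated 90 min at 20 °C with 4 nM [³H]-TBOB and 500 µM monoterpenoid; GF/B filtration; nonspecific binding with 100 µM picrotoxin; specific binding as % of untreated; at least three repeats, mean ± SEM.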

Musca domestica = assay: Toxicity to Musca domestica (house fly) applied to pronotum assessed as compound level per fly causing insect mortality measured after 24 hr; format: functional

Compound	Activity [1] [%]	LD50 (Musca domestica) [µg]
Cc1ccc(C(C)C)cc1 [P-CYMENE]	90	94.7
CC(C)=CCCC(C)CC(=O)O (stereo not given) [CITRONELLIC ACID]	138	25.2
CC(C)=C1CC[C@@H](C)CC1=O [PULEGONE]	132	92.2
C=C(C)C1CCC2(C)OC2C1 (stereo not given) [LIMONENE OXIDE]	141	67.8
C=CCc1ccc2c(c1)OCO2 [SAFROLE]	43	18.3
COC(=O)c1ccccc1O [METHYL SALICYLATE]	103	41.2
C=CC(C)(O)CCC=C(C)C (stereo not given) [LINALOOL]	124	72.3
CC1CCC(C(C)C)C(O)C1 (stereo not given) [MENTHOL]	80	128.9
O=C(O)/C=C/c1ccccc1	101	–
O=Cc1ccc2c(c1)OCO2 [PIPERONAL]	93	36.1
C=C(C)[C@H]1CC=C(C)CC1 [D-LIMONENE]	86	89.4
Cc1ccc(C(C)C)cc1O [CARVACROL]	156	60.1
CC(C)[C@H]1CC[C@H](C)CC1=O (relative stereo)	86	–
CC(C)C12CCC(C)(CC1)O2 [1,4-CINEOLE]	117	151.7
C=CCc1ccc(O)c(OC)c1 [EUGENOL]	88	46.4
CC12CCC(CC1=O)C2(C)C (stereo not given) [CAMPHOR]	70	149.5
CC1=CC[C@@H](C(C)(C)O)CC1	95	–
CC12CCC(CC1)C(C)(C)O2 [EUCALYPTOL]	122	63.2
Cc1ccc(C(C)C)c(O)c1	180	–
CC(C)=CCC[C@@H](C)CC=O [CITRONELLAL]	92	46.8
CCC(=O)OCCc1ccccc1 [PHENETHYL PROPIONATE]	95	66.6
COc1cc(C=O)ccc1O [VANILLIN]	82	>500
